Screening results from PubChem.
Hits are enriched below; roughly 1.3% of the tested compounds scored in any of these assays.
PP5 inh: PP5 (human) phosphatase inhibition | P53041 | purified PP5c, OMFP substrate fluorescence | inhibition, % at 6.7 µM | 320,000 compounds, 0.18% hits | AID 1987;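 active = inhibition above the campaign's mean inhibition across all tested compounds plus 3 SD, cut at about 9.5% in these data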
NR2E3 ag-1: agonists of human nuclear receptor NR2E3 | Q9Y5X4 | GST-NR2E3/biotin-RetCOR TR-FRET, 1536-well | 320,000 compounds, 0.12% hits | inhibition of corepressor binding, % at 4.78 µM;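 active = percent inhibition above the cutoff of mean plus 3 SD of all tested compounds, set per screening campaign, cut at about 20% in these data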
Target sequence (Q9Y5X4 whole entry, looked up): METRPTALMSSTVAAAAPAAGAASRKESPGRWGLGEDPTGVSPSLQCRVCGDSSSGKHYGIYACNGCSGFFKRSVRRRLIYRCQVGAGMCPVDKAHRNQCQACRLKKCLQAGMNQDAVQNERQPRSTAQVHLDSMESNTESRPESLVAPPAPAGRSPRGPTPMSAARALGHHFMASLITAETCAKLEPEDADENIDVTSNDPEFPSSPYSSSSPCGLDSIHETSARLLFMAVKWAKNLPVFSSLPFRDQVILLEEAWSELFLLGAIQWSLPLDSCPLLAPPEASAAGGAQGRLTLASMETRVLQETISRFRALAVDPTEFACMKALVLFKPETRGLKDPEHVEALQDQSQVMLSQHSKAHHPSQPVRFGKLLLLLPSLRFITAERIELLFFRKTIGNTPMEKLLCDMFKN
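System: GST-tagged NR2E3 plus biotinylated RetCOR corepressor; Amount: 1.35 nM GST-tagged NR2E3 final; Dosing: single nominal compound dose of 4.8 µM; Schedule: 5 h incubation at 4 °C; Technique: TR-FRET with europium anti-GST and streptavidin-D2, 340 nm excitation; Controls: biotin wells as high control, 0.6% DMSO wells as low control.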
PP1 counter: blocks human PP1-alpha phosphatase, a PP5 counter-screen; P62136; 320,000 compounds, 0.9% hits; inhibition, % at 6.7 µM; AID 2235; purified PP1alpha, OMFP fluorescence;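 active = inhibition above the mean inhibition of all tested compounds plus 3 SD, computed separately for each screening campaign, cut at about 15% in these data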
NR2E3 ag-2: activates human NR2E3 receptor. CHO-S Gal4-NCOR/VP16-NR2E3 two-hybrid, luciferase. 360,000 compounds, 0.35% hits. inhibition of corepressor binding, % at 3.98 µM. Q9Y5X4;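 active = inhibition above the mean of all tested compounds plus 3 SD, cut at about 70% in these data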;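 note: higher means lower luciferase signal from less NR2E3 corepressor binding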
PP5 inh confirm: PP5 (human) inhibition, confirmation | shares compounds with PP5 inh | 460 compounds, 22% hits | inhibition, % at 6.7 µM | Purified PP5, fluorogenic phosphatase substrate, fluorescence | AID 2331; in the data active = inhibition above about 9.5%
PP1 inh counter: counter-screen for PP5 inhibitors: human PP1 phosphatase inhibition. shares compounds with PP5 inh. PP1 enzyme, fluorescent phosphatase substrate. inhibition, % at 6.7 µM. 460 compounds, 4% hits. AID 2355; in the data active = inhibition above about 16%
Large screens that a line does not name were inactive (follow-up assays come after a bar, where shown).

O=C(CCC(=O)N1CCOCC1)Nc1nnc(C2CCCCC2)s1	PP5 inh 12 | PP5 inh confirm inactive | PP1 inh counter inactive
Cc1ccc(-c2csc3nc[nH]c(=S)c23)cc1	none
CCOC(=O)c1c(S(=O)(=O)NCC(=O)Nc2cc(C)ccc2OC)c(C)n(C)c1C	none
COc1ccc(C2=NN(C(=O)CN3CCCCC3)C(c3ccc(OC)cc3)C2)cc1 (centres undefined)	PP5 inh 17 | PP5 inh confirm inactive | PP1 inh counter inactive
COc1ccc(C(=O)Nc2ccc(S(=O)(=O)N3CCCCC3C)cc2)c(OC)c1OC (centres undefined)	PP5 inh 11 | PP5 inh confirm inactive | PP1 inh counter inactive
NNC(=O)c1cc(-c2cccs2)nc2ccccc12	PP5 inh 15 | PP5 inh confirm inactive | PP1 inh counter inactive
CCn1c(=O)c([N+](=O)[O-])c(N2CCN(Cc3ccc4c(c3)OCO4)CC2)c2ccccc21	PP5 inh 10 | PP5 inh confirm inactive | PP1 inh counter inactive
Cc1cccc(N(Cc2ccccc2)C(=O)c2cc(S(=O)(=O)N3CCOCC3)ccc2Cl)c1	none
CCN(CC)CCN(Cc1cc2cc3c(cc2[nH]c1=O)OCO3)C(=S)NCCCOC	PP5 inh 12 | PP5 inh confirm inactive | PP1 inh counter inactive
Nc1c(C(O)(C(F)(F)F)C(F)(F)F)cc(C(O)(C(F)(F)F)C(F)(F)F)c2ccccc12	PP5 inh 13 | PP5 inh confirm 15 | PP1 inh counter inactive
CCOc1ccc(-c2n[nH]c(C)c2Oc2ccccc2OC)c(O)c1	PP5 inh 11 | PP5 inh confirm inactive | PP1 inh counter inactive
NS(=O)(=O)c1ccc(Nc2nc3ccccc3nc2NS(=O)(=O)c2cccc([N+](=O)[O-])c2)cc1	PP5 inh 11 | PP5 inh confirm inactive | PP1 inh counter inactive
NC(=O)c1ccc(C(F)(F)F)n(Cc2ccc(Cl)cc2)c1=O	PP5 inh 9.9 | PP5 inh confirm inactive | PP1 inh counter inactive
O=C(CN1C(=O)c2ccccc2C1=O)Nc1cccc(S(=O)(=O)Nc2ccccc2Cl)c1	PP5 inh 12 | PP5 inh confirm inactive | PP1 inh counter inactive
CCc1cccc(CC)c1C(OC(C)=O)c1cccnc1 (centres undefined)	none
Cc1cccc(C(=O)N[C@H](C(=O)Nc2nnc(C3CC3)s2)C(C)C)c1	none
CCOC(=O)CNC(=O)c1cc(C)oc1C	PP5 inh 14 (no result: NR2E3 ag-2) | PP5 inh confirm inactive | PP1 inh counter inactive
CCCN(CC1CC1)c1nc(N)c2c(N)nc(OC)cc2c1C#N	PP5 inh 12 | PP5 inh confirm 39 | PP1 inh counter inactive
COC(CNC(=O)c1ccc(CS(=O)(=O)c2ccccc2)o1)OC	PP5 inh 14 | PP5 inh confirm inactive | PP1 inh counter inactive
COc1ccccc1CC(=O)O/N=C(\N)Cc1cccc2ccccc12	PP5 inh 12 | PP5 inh confirm inactive | PP1 inh counter inactive
COc1ccccc1P(=O)(c1ccccc1)c1ccc([N+](=O)[O-])cc1 (centres undefined)	none
COc1ccc(C(=O)NNC(=O)CCc2ccccc2OC)cc1	PP5 inh 16 | PP5 inh confirm inactive | PP1 inh counter inactive
CN1CCN(CC(=O)NN(Cc2ccccc2)c2ccccc2)CC1	PP5 inh 12 | PP5 inh confirm inactive | PP1 inh counter inactive
COc1ccccc1CN(C)C(=O)c1cccc(S(=O)(=O)N2CCCc3ccccc32)c1	none
CCOc1cc(S(=O)(=O)n2cc(-c3ccc(F)cc3)c(N)n2)cc(OCC)c1OCC	PP5 inh 11 | PP5 inh confirm inactive | PP1 inh counter inactive
COc1ccccc1C(=O)C1CCCN(C(=O)c2snnc2C)C1 (centres undefined)	none
COCC(C)n1c(SCC(=O)NC(=O)NCc2ccccc2)nc2ccccc2c1=O (centres undefined)	none (no result: PP5 inh, NR2E3 ag-1, PP1 counter)
C/C(=N\NC(=S)Nc1ccc(C)cc1)c1cccc(N)c1	none
Cc1ccc(NC(=O)CCCN2C(=O)/C(=C/C=C/c3ccccc3)SC2=S)cc1	none
COc1ccc2nc(C(F)(F)C(F)(F)F)c(C#N)c(N)c2c1	PP5 inh 9.8 | PP5 inh confirm inactive | PP1 inh counter inactive
O=C(NNc1cc(N2CCCC2)nc(N2CCCC2)n1)c1ccc([N+](=O)[O-])cc1	PP5 inh 11 | PP5 inh confirm 34 | PP1 inh counter inactive
O=S1(=O)C[C@H](N2CCOCC2)[C@@H](COCc2ccccc2)N1	none (no result: PP5 inh, NR2E3 ag-1, PP1 counter)
CCOc1ccc(C2C(C(=O)c3ccco3)=C(O)C(=O)N2CCCn2ccnc2)cc1 (centres undefined)	none (no result: PP5 inh, NR2E3 ag-1, PP1 counter)
NC(=O)c1ccc(C(F)(F)F)n(Cc2ccc(F)c(F)c2)c1=O	none
O=C(Cn1c(NCCO)nc2ccccc21)c1ccco1	PP5 inh 10 | PP5 inh confirm inactive | PP1 inh counter inactive
Cc1ccc(NC(=O)c2ccccc2F)cc1S(=O)(=O)N1CCCCCC1	PP5 inh 11 | PP5 inh confirm inactive | PP1 inh counter inactive
CCOC(=O)C(C(=O)OCC)C1OC(=O)c2cc3c(cc21)C(=O)OC3C(C(=O)OCC)C(=O)OCC (centres undefined)	none
O=[N+]([O-])c1cc(/C=N/O)ccc1Sc1ccccc1	PP5 inh 10 | PP5 inh confirm inactive | PP1 inh counter inactive
Cc1ccc(C)c(NC(=S)c2ccc3ccccc3n2)c1	none
CCOC(=O)c1nn(-c2ccc(C)cc2)c(=O)c2c(N)scc12	PP5 inh 10.0 | PP5 inh confirm 23 | PP1 inh counter inactive
O=C(c1ccc2c(=O)n(Cc3ccc4c(c3)OCO4)c(=S)[nH]c2c1)N1CCCCC1	none
CCOC(=O)NN=C1c2ccccc2-c2ccccc21	none (no result: PP5 inh, NR2E3 ag-1, PP1 counter)
C=C(C(=O)c1ccccc1)C(CC(=O)c1ccccc1)c1ccccc1 (centres undefined)	none
CCOC(=O)c1c(NC(=O)C2C3CCC(O3)C2C(=O)O)sc(C)c1-c1ccc(F)cc1 (centres undefined)	PP5 inh 13 | PP5 inh confirm inactive | PP1 inh counter inactive
CCOC(=O)CN1CCc2c(C)nc3c(-c4ccc(OC)c(OC)c4)cnn3c21	PP5 inh 12 | PP5 inh confirm inactive | PP1 inh counter inactive
CCCOc1ccc(C(=O)N/N=C/c2c[nH]c3ccc(Br)cc23)cc1	PP5 inh 12 | PP5 inh confirm inactive | PP1 inh counter inactive
NC(=O)CC(NC(=O)Cc1ccc(Br)cc1)c1ccc(NCCc2ccc(Cl)cc2)c([N+](=O)[O-])c1 (centres undefined)	none (no result: PP5 inh, NR2E3 ag-1, PP1 counter)
CC1(C)CC(=O)C2=C(C1)c1c(ccc3ccccc13)NC2c1ccc(OCC(=O)O)cc1 (centres undefined)	PP5 inh 9.8 | PP5 inh confirm inactive | PP1 inh counter inactive
O=C(C[C@H]1C/C=C\CC[C@@H](Cc2ccc(F)cc2)C(=O)OCCNC1=O)NCCO	none (no result: PP5 inh, NR2E3 ag-1, PP1 counter)
Cc1cc(C)c(C(=O)/C=C/c2ccc3c(c2)OCO3)c(=O)[nH]1	none
Brc1ccc(-c2nnc3sc(CN4CCc5ccccc5C4)cn23)cc1	none (no result: PP5 inh, NR2E3 ag-1, PP1 counter)
